Source: EPA's CvTdb concentration-time database

How the values were obtained:
Rat [1] = experiment: concentration in plasma after dosing
Rat [2] = experiment: concentration in brain after dosing
human = experiment: concentration in blood after dosing; negative times count back from the end of exposure; settings: dosed: trichloroethylene, inhalation
In short: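 Concentration-versus-time or amount-versus-time points were compiled from published in vivo toxicokinetic studies and from two structured collections. The studies were found by PubMed searching, classifier screening and manual review. Points were mostly digitised from plot screenshots with WebPlotDigitizer, otherwise copied from tables, and kept in the reported units. Dose, route, subject details and medium were curated by hand from each paper, and sampling and analytical methods follow each source and were often unreported.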

rat [3] = experiment: concentration in blood after dosing; negative times count back from the end of exposure; settings: dosed: trichloroethylene, 50 ppm, inhalation, duration: 4 hr, male, Sprague Dawley

c1ccncc1 [Pyridine]
concentration in plasma [ng/mL], Rat [1], dosed: Pyridine
Settings | iv | oral
0.05 h, 5 mg/kg, Male, F344 | 5520 | –
0.25 h, 5 mg/kg, Male, F344 | 2430 | –
0.25 h, 10 mg/kg, Male, F344 | 4140 | –
0.5 h, 5 mg/kg, Male, F344 | 3550 | 2630
0.5 h, 25 mg/kg, Male, F344 | – | 16500
1 h, 5 mg/kg, Male, F344 | – | 2900
1 h, 25 mg/kg, Female, Harlan Sprague-Dawley | – | 18800
2 h, 5 mg/kg, Male, F344 | 2390 | 2920
2 h, 10 mg/kg, Male, F344 | 185 | –
2 h, 25 mg/kg, Female, Harlan Sprague-Dawley | – | 15700
2 min, 10 mg/kg, Male, F344 | 4390 | 716
4 h, 5 mg/kg, Male, F344 | 2090 | 2610
4 h, 25 mg/kg, Male, F344 | – | 15000
5 min, 5 mg/kg, Male, F344 | – | 1700
5 min, 10 mg/kg, Male, F344 | 2280 | –
5 min, 25 mg/kg, Male, F344 | – | 5570
6 h, 5 mg/kg, Male, F344 | 1640 | 1550
6 h, 25 mg/kg, Male, F344 | – | 15300
8 h, 5 mg/kg, Male, F344 | 1620 | 1070
8 h, 25 mg/kg, Female, Harlan Sprague-Dawley | – | 15400
9 h, 5 mg/kg, Male, F344 | – | 1280
10 min, 10 mg/kg, Male, F344 | – | 3820
11 h, 5 mg/kg, Male, F344 | – | 659
14 h, 25 mg/kg, Female, Harlan Sprague-Dawley | – | 10000
20 h, 25 mg/kg, Male, F344 | – | 2910
20 min, 10 mg/kg, Female, Harlan Sprague-Dawley | – | 2720
20 min, 10 mg/kg, Male, F344 | 3160 | –
24 h, 25 mg/kg, Male, F344 | – | 1640
40 h, 100 mg/kg, Male, F344 | – | 11600
40 min, 10 mg/kg, Female, Harlan Sprague-Dawley | – | 2560
50 min, 10 mg/kg, Male, F344 | 3220 | –

CC(C)[C@]12CC(=O)[C@H](C)[C@H]1C2 [alpha-Thujone]
dosed: alpha-Thujone, oral
Settings | concentration in brain, Rat [2] [ng/g] | concentration in plasma, Rat [1] [ng/mL]
0.5 h, 25 mg/kg, Female, Harlan Sprague Dawley | 801 | 189
0.5 h, 25 mg/kg, Male, Harlan Sprague Dawley | 689 | 407
0.5 h, 50 mg/kg, Female, Harlan Sprague Dawley | 1350 | 474
0.5 h, 50 mg/kg, Male, Harlan Sprague Dawley | 2470 | 710
1.5 h, 25 mg/kg, Male, Harlan Sprague Dawley | 299 | 156
1.5 h, 50 mg/kg, Female, Harlan Sprague Dawley | 966 | 491
1.5 h, 50 mg/kg, Male, F344 | 952 | 294
1.5 h, 50 mg/kg, Male, Harlan Sprague Dawley | 677 | 116
2 min, 25 mg/kg, Female, Harlan Sprague Dawley | 77.8 | 29.7
2 min, 25 mg/kg, Male, Harlan Sprague Dawley | 21 | 45.2
2 min, 50 mg/kg, Female, Harlan Sprague Dawley | 44.8 | 109
2 min, 50 mg/kg, Male, Harlan Sprague Dawley | 40.6 | 11.9
3 h, 25 mg/kg, Female, Harlan Sprague Dawley | 390 | 104
3 h, 25 mg/kg, Male, Harlan Sprague Dawley | 122 | 134
3 h, 50 mg/kg, Female, Harlan Sprague Dawley | 517 | 214
3 h, 50 mg/kg, Male, Harlan Sprague Dawley | 1130 | 255
5 min, 25 mg/kg, Male, Harlan Sprague Dawley | 414 | 146
5 min, 50 mg/kg, Female, F344 | 2010 | 1480
5 min, 50 mg/kg, Female, Harlan Sprague Dawley | 508 | 427
6 h, 25 mg/kg, Female, Harlan Sprague Dawley | 270 | 84.7
6 h, 25 mg/kg, Male, Harlan Sprague Dawley | 77.1 | 119
6 h, 50 mg/kg, Female, F344 | 437 | 146
6 h, 50 mg/kg, Female, Harlan Sprague Dawley | 648 | 209
6 h, 50 mg/kg, Male, Harlan Sprague Dawley | 518 | 174
10 min, 25 mg/kg, Male, Harlan Sprague Dawley | 689 | 323
10 min, 50 mg/kg, Female, F344 | 4550 | 1200
10 min, 50 mg/kg, Female, Harlan Sprague Dawley | 1030 | 547
10 min, 50 mg/kg, Male, F344 | 6400 | 2200
10 min, 50 mg/kg, Male, Harlan Sprague Dawley | 6510 | 2050
12 h, 25 mg/kg, Female, Harlan Sprague Dawley | 12.7 | 3.31
12 h, 25 mg/kg, Male, Harlan Sprague Dawley | – | 16.4
12 h, 50 mg/kg, Female, Harlan Sprague Dawley | 48.5 | 24.3
12 h, 50 mg/kg, Male, Harlan Sprague Dawley | 31.7 | 11.6

dosed: 76231-76-0, 3.0 mg/kg, iv, F344
Settings | concentration in brain, Rat [2] [ng/g] | concentration in plasma, Rat [1] [ng/mL]
2 h, Female | 16.8 | 4.41
2.5 h, Female | 11.6 | 2.79
3 h, Female | 11.6 | –
4 h, Male | 26.3 | –
12 h, Male | – | 3.95

OCC(Cl)(Cl)Cl [trichloroethanol (free)]
human, 100 ppm, duration: 4 hr, person
Settings | concentration in blood [ng/mL]
0.2566 h | 2040
0.515 h | 2000
1.032 h | 1910
1.986 h | 1740
3.954 h | 1400
5.921 h | 1180
7.947 h | 1070
9.954 h | 944
11.96 h | 896
13.99 h | 727
15.97 h | 577
18 h | 459

human, 100 ppm, duration: 4 hr, person, during exposure
Settings | concentration in blood [ng/mL]
-5 s | 2030
-3.524 h | 172
-2.99 h | 481
-2.021 h | 1060
-0.9915 h | 1570

rat [3]
Settings | concentration in blood [ng/mL]
0.1729 h | 1250
0.1865 h | 2020
0.2651 h | 1140
0.2753 h | 828
0.3836 h | 2260
0.4311 h | 1340
0.5027 h | 1180
0.594 h | 829
0.9111 h | 1110
0.9517 h | 1010
1.022 h | 1130
1.11 h | 898
1.769 h | 955
1.908 h | 1010
2.006 h | 889
3.915 h | 1650
3.921 h | 897
4.003 h | 757
5.934 h | 757
5.937 h | 703
5.949 h | 1380
5.978 h | 655
7.942 h | 1260
7.97 h | 667
7.992 h | 595
9.919 h | 656
9.986 h | 538
10.01 h | 509
10.11 h | 1120
11.91 h | 627
11.95 h | 1030
11.98 h | 546
12.02 h | 481
13.9 h | 557
13.93 h | 469
13.94 h | 1040
13.99 h | 534
15.9 h | 507
15.93 h | 893
15.95 h | 448
17.94 h | 348
17.96 h | 350
41 s | 978
86 s | 1200

rat [3], during exposure
Settings | concentration in blood [ng/mL]
-169 s | 1350
-3.506 h | 437
-3.433 h | 315
-3.408 h | 626
-3.033 h | 1060
-3.009 h | 547
-3 h | 486
-2.975 h | 327
-2.015 h | 830
-2.001 h | 1560
-1.996 h | 845
-1.989 h | 628
-1.021 h | 1080
-1.008 h | 1890
-0.9983 h | 790
-0.9843 h | 968
-0.032 h | 1940

OCC(Cl)(Cl)Cl [trichloroethanol]
concentration in blood [mg/kg], human, duration: 2 hr - 20 min
Settings | 0 h | 0.5 h | 1 h | 1.5 h | 2 h | 21 h
1348 mg | 2.8 | 2.7 | 2.6 | 2.5 | 2.4 | 0.8
1681 mg | 3 | 3.3 | 3.3 | 3.2 | 3.1 | 1
3907 mg | 3.9 | 4.5 | 4.2 | 4.4 | 4.4 | 1.6

human
Settings | concentration in blood
-1.833 h, 1348 mg, duration: 2 hr - 20 min, during exposure | 0.8 mg/kg
-1.833 h, 1681 mg, duration: 2 hr - 20 min, during exposure | 0.7 mg/kg
-1.833 h, 3907 mg, duration: 2 hr - 20 min, during exposure | 1.4 mg/kg
-1 h, 1348 mg, duration: 2 hr - 20 min, during exposure | 1.3 mg/kg
-1 h, 1681 mg, duration: 2 hr - 20 min, during exposure | 1.9 mg/kg
-1 h, 3907 mg, duration: 2 hr - 20 min, during exposure | 2.2 mg/kg
-0.5 h, 1348 mg, duration: 2 hr - 20 min, during exposure | 2.2 mg/kg
-0.5 h, 1681 mg, duration: 2 hr - 20 min, during exposure | 2.1 mg/kg
-0.5 h, 3907 mg, duration: 2 hr - 20 min, during exposure | 3.1 mg/kg
0 h, 100 ppm, duration: 6 hr, female | 4110 ng/mL
18 h, 100 ppm, duration: 6 hr, female | 2420 ng/mL
24 h, 100 ppm, duration: 6 hr, female | 5640 ng/mL
42 h, 100 ppm, duration: 6 hr, female | 2510 ng/mL
48 h, 100 ppm, duration: 6 hr, female | 5750 ng/mL
66 h, 100 ppm, duration: 6 hr, female | 3180 ng/mL
72 h, 100 ppm, duration: 6 hr, female | 9060 ng/mL
90 h, 100 ppm, duration: 6 hr, female | 5590 ng/mL
96 h, 100 ppm, duration: 6 hr, female | 9010 ng/mL

Settings | concentration in blood [ng/mL]
human, -6 h, 100 ppm, duration: 6 hr, female, during exposure | 212
